T cruzi inh: inhibitors of intracellular T. cruzi growth, primary screen, luminescence, NIH3T3 host cells; T. cruzi beta-gal in NIH3T3, 90 h; inhibition, % (no concentration beside the values); 1.4% of 300,000 active; AID 1885, 2009;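 active means mean inhibition across valid replicates above about 55%, limit read from the data; inconclusive means mean below that limit but half or more replicates reach it; inactive means mean below it, under half of replicates reach it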;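 further: signal also drops with host cell toxicity which is not excluded here; 0% = plate median of DMSO wells and 100% = zero luminescence signal; higher percent means less beta-gal luminescence so fewer parasites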
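Test system: β-gal T. cruzi (Tulahuen C4) inside NIH/3T3 cells / Quantity: 5,000 cells/well / Measured by: luminescence from GalScreen with 0.05% NP40, read after 60 min / Medium: DMEM plus 2% FBS / Measure: parasite load inhibition, % / Reagent: Tulahuen C4 trypomastigotes, 5000/well / Schedule: co-culture of at least 90 h after 3 h attachment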
HSF1 inhib: HSF1 inhibitors in luciferase reporter cells, primary screen, cell-based, NIH3T3, luminescence | AID 2098, 2009 | activity change, negative = inhibition, % at 7.5 µM (by protocol) | NIH3T3-HGL HSE-luciferase, MG132-induced, luminescence 8 h; active compounds read low | 0.77% of 300,000 active;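 active means more than half of replicate wells show activity change below -50%, luminescence cut by over half; inconclusive means some wells, but at most half, below -50%; inactive means no replicate well below -50%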;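 further: luciferase reports HSF-1 transcriptional activity via heat shock element; 0% = median of DMSO wells and -100% = zero luminescence signal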
HSF-1 act: HSF-1 activators, primary screen, NIH3T3-HGL cells, MG132 stress, luminescence, single point; NIH3T3-HGL HSF-1 luciferase reporter, 8 h; 100% = twice DMSO control signal; activation, % at 9 µM; 1.7% of 300,000 active; AID 504408, 2011;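 active means mean replicate activation of at least 50% with a set share of replicates each reaching 50%; inconclusive means only one of those two conditions met; inactive means mean below 50% and too few replicates reaching it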;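 further: 0% = median of the neutral control wells and 100% = twice that signal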
Jurkat NFkB inh: inhibitors of induced NF-kB luciferase reporter, primary screen, TCR NF-kB activation inhibitor project, cell-based, luminescence, uHTS. Jurkat, PMA/ionomycin-induced NF-kB luciferase reporter. inhibition, % at 4 µM. 0.53% of 330,000 active. AID 435003, 2010; in the data active means inhibition above about 50%
697 NFkB inh: inhibitors of PMA/ionomycin-induced NF-kB reporter, 697 cells, primary screen, B-cell NF-kB inhibitor project, cell-based, luminescence, uHTS; 0.33% of 330,000 active; AID 435022, 2010; inhibition, % at 4 µM; 697 B-cell NF-kB luciferase reporter, 16 h; in the data active means inhibition above about 35%
GPR7 antag: GPR7 receptor antagonists, primary screen, cell-based, fluorescence, single concentration. Neuropeptides B/W receptor type 1 (Homo sapiens), P48145. GPR7-expressing cells, fluorescence antagonist assay. inhibition, % at 4.4 µM. 1.1% of 290,000 active; in the data active means inhibition above about 16%, passing the limit was not always enough;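 further: cells stimulated with the agonist NPW; 0% = agonist with vehicle and 100% = vehicle without agonist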
Target sequence (P48145 whole entry, looked up): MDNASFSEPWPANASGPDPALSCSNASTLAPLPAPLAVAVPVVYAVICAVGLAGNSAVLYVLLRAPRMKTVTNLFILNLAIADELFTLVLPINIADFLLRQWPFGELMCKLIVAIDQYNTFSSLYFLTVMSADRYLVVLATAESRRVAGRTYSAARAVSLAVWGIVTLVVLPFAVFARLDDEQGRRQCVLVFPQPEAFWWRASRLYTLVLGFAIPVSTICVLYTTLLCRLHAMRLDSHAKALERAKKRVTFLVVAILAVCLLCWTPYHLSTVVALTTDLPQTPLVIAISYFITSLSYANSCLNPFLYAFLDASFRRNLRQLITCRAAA
GPR7 antag conf: GPR7 receptor antagonists, confirmation, cell-based, fluorescence, single concentration; shares compounds with GPR7 antag; GPR7-expressing cells, calcium fluorescence antagonist mode; inhibition, % at 4.4 µM; 52% of 2,400 active; AID 1952, 2009; in the data active means inhibition above about 24%;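 further: stimulated with the GPR7 agonist NPW; 0% = agonist plus vehicle and 100% = vehicle alone without agonist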
MCHR1 antagonist: MCHR1 antagonists in cells, counter-screen for GPR7 antagonist project, cell-based, fluorescence, human. shares compounds with GPR7 antag. MCHR1-expressing cells, fluorescence antagonist assay. 62% of 2,400 active. inhibition, % at 4.4 µM; in the data active means inhibition above about 22%;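 further: 0% = vehicle with agonist and 100% = vehicle without agonist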
Starred values were filed as active, the others as inactive; ? = inconclusive; · = no result shown. In the library only some 4.8% were active in any assay of this set; here they are far more common.

SMILES	T cruzi inh	HSF1 inhib	HSF-1 act	Jurkat NFkB inh	697 NFkB inh	GPR7 antag	GPR7 antag conf	MCHR1 antagonist
O=C(NC1CCCCC1)C(c1ccc(F)cc1)N(Cc1ccco1)C(=O)c1ccccn1 (stereo not drawn)	2	·	·	-8	3	26*	6	12
Cc1cc(C)c2c(=O)n(CC(=O)N3CCC(N4CCCCC4)CC3)sc2n1	-9	3	12	-7	2	-6	·	·
COc1ccc(S(=O)(=O)N2CCCN(CC(=O)Nc3ccccc3F)CC2)cc1	0	5	9	0	6	30*	4	42*
CC[C@]12c3[nH]c4ccc(Cl)cc4c3CCN1C(=O)[C@@H](CC(=O)NCCCN(C)C)C[C@@H]2C(=O)N1CCN(C(=O)c2ccco2)CC1	·	·	·	·	-6	·	·	·
O=C(CC1Sc2ccccc2NC1=O)Nc1cccc(C(=O)O)c1 (stereo not drawn)	-11	-7	6	-1	10	21*	-11	5
O=C(Cn1cnc2c(OCc3ccccc3)ncnc21)NCC1CCCO1 (stereo not drawn)	·	·	·	2	-10	·	·	·
O/N=C/c1ccccc1OCc1ccc(Cl)cc1	12	44	38	-49	-51	27*	7	12
CCOC(=O)N1CCN(C(=S)NC(C)(C)C)CC1	-1	-6	-8	3	14	21*	-4	-7
Cc1cccc(NC(=O)C2=C(O)c3ccccc3N(C)S2(=O)=O)c1	-13	4	4	11	-11	-5	·	·
O=C(Nc1ccc(Cl)cc1)Nc1csc([N+](=O)[O-])c1	30	63	84*	-3	-52	24*	57*	67*
CCN1CCN(c2ncnc3c2cnn3-c2ccc(C)cc2C)CC1	-7	-10	-7	6	16	·	·	·
COC(=O)c1ccc(NC(=O)Nc2ccc([N+](=O)[O-])cc2)cc1	30	4	16	-8	2	47*	71*	67*
O=S(=O)(NCC(c1ccco1)N1CCOCC1)c1ccc(Cl)cc1 (stereo not drawn)	-24	-2	-4	3	18	-4	·	·
Clc1cccc(CON/C=N/c2ncnc3sccc23)c1	10	1	-2	17	-14	37*	14	40*
O=C(Cc1cccs1)N(Cc1ccco1)C1(C(=O)NC2CCCCC2)CCCCC1	8	-1	15	47	23	44*	47*	52*
CC1(C)CC(=O)C/C(=N/NC(=O)COc2ccc3ccccc3c2Br)C1	6	8	8	6	-9	104*	-1	1
COc1ccc(C(CNC(=O)c2ccc3c(c2)C(=O)N(CCC(C)C)C3=O)N2CCOCC2)cc1 (stereo not drawn)	-4	-5	-1	1	14	29*	-2	12
CCCCc1ccc(NC(=S)N2CCCC(C)C2)cc1 (stereo not drawn)	6	-6	19	0	11	-10	·	·
O=C(O)C1CCN(C(=O)CSc2nc3ccccc3s2)CC1	-14	-6	1	-3	5	-13	·	·
CN(Cc1ccccc1)C(=O)c1ccccc1-c1ccccc1	3	4	-5	1	-3	69*	-13	11
Cc1ccccc1-n1ccnc1SCC(=O)NCC1CCCO1 (stereo not drawn)	-5	-6	10	7	7	26*	-9	3
COc1cc(C(=O)NC2CCCCC2)ccc1OCc1ccc(Cl)cc1Cl	33	-8	6	15	17	-6	·	·
CC(C)C[C@H]1CN=C(Nc2ccccc2)N1CCCC1CCCCC1	41	0	4	20	16	55*	53*	39*

Compound activity deposited in PubChem by several laboratories.
